Experimental data taken from ChEMBL document CHEMBL4308887, “Synthesis and biological evaluation of clovamide analogues with catechol functionality as potent Parkinson's disease agents in vitro and in vivo” (Bioorg Med Chem Lett, 2019).
Calls of active or inactive are those of the source. The calls are words filed in the database; no cut-off is given here.

What was measured:
SH-SY5Y [1] = assay: Protection against H2O2-induced oxidative stress in human SH-SY5Y cells assessed as increase in SOD activity preincubated for 6 hrs followed by H2O2 addition and measured after 24 hrs by xanthine oxidase method; type: functional, cell-based
Method in brief: (§1)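 Cellular SOD activity (units) and MDA content (μmol/g) measured in SH-SY5Y after pretreatment (1, 10 μM) and 600 μM H₂O₂. Mean ± S.E.M. of three independent experiments.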

SH-SY5Y [2] = assay: Protection against H2O2-induced apoptosis in human SH-SY5Y cells assessed as early apoptotic cells at 10 uM preincubated for 6 hrs followed by H2O2 addition and measured after 24 hrs by Annexin V-FITC/propidium iodide staining based flow cytometry (reference value: 6.6%); type: functional
SH-SY5Y [3] = assay: Protection against H2O2-induced oxidative stress in human SH-SY5Y cells assessed as reduction in MDA level preincubated for 6 hrs followed by H2O2 addition and measured after 24 hrs by thiobarbituric acid method; type: functional, cell-based; method in brief: as §1
[4] = Activation of PI3K/Akt/mTOR signaling in human SH-SY5Y cells assessed as up regulation of H2O2-induced HO-1 expression at 10 uM preincubated for 6 hrs followed by H2O2 addition and after 24 hrs in presence of JNK inhibitor SP600125 by Western blot analysis; type: cell-based
Method in brief: (§2)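 SH-SY5Y cells preincubated 1 h with one inhibitor: SB203580 10 μM, LY294002 5 μM, U0126 10 μM, SP600125 5 μM or rapamycin 100 nM. Then 1 (10 μM) for 6 h, then 600 μM H₂O₂. HO-1 measured by western blot and densitometry. Mean ± S.E.M., three independent experiments.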

SH-SY5Y [5] = assay: Protection against H2O2-induced morphological changes in human SH-SY5Y cells at 1 to 10 uM preincubated for 6 hrs followed by H2O2 addition and measured after 24 hrs by inverted microscopic analysis; type: functional, cell-based
Method in brief: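 Cell morphology under inverted microscope after pretreatment and 600 μM H₂O₂; DMSO below 0.1%.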

SH-SY5Y [6] = assay: Protection against H2O2-induced oxidative stress in human SH-SY5Y cells assessed as reduction in reactive oxygen species level preincubated for 6 hrs followed by H2O2 addition and measured after 24 hrs by DHE dye based flow cytometry; type: functional, cell-based
[7] = Activation of PI3K/Akt/mTOR signaling in human SH-SY5Y cells assessed as up regulation of HO-1 expression at 1 uM after 24 hrs by Western blot analysis relative to control; type: cell-based
Method in brief: (§3)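 HO-1 western blot in SH-SY5Y cells incubated 24 h with 1 at 0.1, 1 or 10 μM, without H₂O₂. Band densitometry expressed as % of control. Mean ± S.E.M. from three independent experiments.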

[8] = Half life in Sprague-Dawley rat at 25 mg/kg, po by LC-MS/MS analysis; type: ADME, organism-based; conditions: in vivo
Method in brief: (§4)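 Male Sprague–Dawley rats dosed with 1 at 5 mg/kg i.v. (vehicle 5% DMSO, 2% F68, 93% saline) or 25 mg/kg p.o. (0.5% methylcellulose with 1% Tween 80). Orbital blood sampled at 0.083–24 h, 12 time points. Plasma PK parameters derived. Mean ± SD, n = 3.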

Mus musculus [9] = assay: (§5) Anti-parkinson's activity in MPTP-induced C57Bl/6 mouse model of Parkinson's disease assessed as decrease in cleaved caspase3 expression in substantia nigra at 10 to 20 mg/kg, ig pretreated for 10 days followed by MPTP challenge measured 10 days post MPTP addition by Western blot analysis; type: functional, organism-based
Method in brief: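 Substantia nigra from MPTP mice. Bax, Bcl-2 and cleaved caspase-3 measured by western blot, with Bcl-2/Bax ratio by densitometry. Mean ± S.D., n = 6 mice/group.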

SH-SY5Y [10] = assay: Induction of apoptosis in non-stimulated human SH-SY5Y cells assessed as early apoptotic cells at 10 uM measured after 6 hrs by Annexin V-FITC/propidium iodide staining based flow cytometry (reference value: 4.5%); type: cell-based
SH-SY5Y [11] = assay: Protection against H2O2-induced apoptosis in human SH-SY5Y cells assessed as improvement in nuclear fragmentation at 1 to 10 uM preincubated for 6 hrs followed by H2O2 addition and measured after 24 hrs by Hoechst 33342 staining based inverted microscopic analysis; type: functional, cell-based
Method in brief: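 Hoechst 33342 nuclear staining after pretreatment and 600 μM H₂O₂. Nuclear fragmentation and DNA condensation were scored visually.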

SH-SY5Y [12] = assay: Protection against H2O2-induced apoptosis in human SH-SY5Y cells assessed as late apoptotic cells at 10 uM preincubated for 6 hrs followed by H2O2 addition and measured after 24 hrs by Annexin V-FITC/propidium iodide staining based flow cytometry (reference value: 77.5%); type: functional
Mus musculus [13] = assay: as §5, with “increase” for “decrease”, “tyrosine hydroxylase” for “cleaved caspase3”, “DAB staining based immunohistochemistry method” for “Western blot analysis”; type: functional, organism-based
Method in brief: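 Tissue taken 10 days after MPTP injection from mice dosed orally with 1 (10 or 20 mg/kg). TH in SNpc and striatum by western blot, and by DAB immunostaining. Three of the mice per group analysed. Mean ± S.D., n = 6 mice/group.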

Mus musculus [14] = assay: Anti-parkinson's activity in MPTP-induced C57Bl/6 mouse model of Parkinson's disease assessed as reduction in MDA level in striatum administered intragastrically pretreated for 10 days followed by MPTP challenge measured 10 days post MPTP addition by thiobarbituric acid method; type: functional, organism-based
Method in brief: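 Striatum and SNpc from MPTP-treated mice dosed orally with 1 at 10 or 20 mg/kg. MDA level and SOD activity measured. Mean ± S.D., n = 6 mice/group.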

[15] = Activation of PI3K/Akt/mTOR signaling in human SH-SY5Y cells assessed as up regulation of HO-1 expression at 0.1 uM after 24 hrs by Western blot analysis relative to control; type: cell-based; method in brief: as §3
SH-SY5Y [16] = assay: Cytotoxicity against non-stimulated human SH-SY5Y cells assessed as effect on cell viability at 1 to 100 uM measured after 24 hrs by MTT assay
[17] = Clearance in Sprague-Dawley rat at 5 mg/kg, iv by LC-MS/MS analysis; type: ADME, organism-based; conditions: in vivo; method in brief: as §4
SH-SY5Y [18] = assay: Protection against H2O2-induced apoptosis in human SH-SY5Y cells assessed as decrease in cleaved caspase3 expression preincubated for 6 hrs followed by H2O2 addition and measured after 24 hrs by Western blot analysis; type: functional, cell-based
Method in brief: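 Western blot of Bax, Bcl-2 and cleaved caspase-3 in SH-SY5Y after pretreatment (1, 10 μM) and 600 μM H₂O₂. β-actin internal standard; Bax/Bcl-2 ratio from densitometry. Mean ± S.E.M., three independent experiments.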

[19] = Activation of PI3K/Akt/mTOR signaling in human SH-SY5Y cells assessed as up regulation of H2O2-induced HO-1 expression at 10 uM preincubated for 6 hrs followed by H2O2 addition and after 24 hrs in presence of p38 MAPK inhibitor SB203580 by Western blot analysis; type: cell-based; method in brief: as §2
Mus musculus [20] = assay: Anti-parkinson's activity in MPTP-induced C57Bl/6 mouse model of Parkinson's disease assessed as restoration of motor ability by measuring increase in time spent on rota-rod at 10 to 20 mg/kg, ig pretreated for 10 days followed by MPTP challenge measured 4 to 72 hrs post MPTP addition for 3 mins by rota rod test; type: functional, organism-based
Method in brief: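 MPTP-intoxicated mice given 1 orally at 10 or 20 mg/kg. Time retained on a rotating rod recorded 4, 24, 48 and 72 h after MPTP. Mean ± S.D., n = 6 mice/group.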

With `COC(=O)[C@H](Cc1ccccc1)NC(=O)/C=C/c1ccc(O)c(O)c1` [N-CAFFEOYL-PHENYLALANINE METHYL ESTER] as the compound, how does the Activity (SH-SY5Y [1]) read?
Its Activity is “Dose-dependent effect”.

What about the Activity (SH-SY5Y [2]) of the same compound?
The Activity was 4.5%.

And the Activity (SH-SY5Y [3])?
The Activity was “Dose-dependent effect”.

What about the Activity [4] of the same compound?
Its Activity is “Active”.

And the Activity (SH-SY5Y [5])?
The Activity was “Active”.

And the Activity (SH-SY5Y [6])?
Its Activity is “Dose-dependent effect”.

And the Activity [7]?
Its Activity is 155%.

What about the half-life [8] of the same compound?
The half-life was 2.7 h.

What about the Activity (Mus musculus [9]) of the same compound?
Its Activity is “Active”.

And the Activity (SH-SY5Y [10])?
The Activity was 1.4%.

What about the Activity (SH-SY5Y [11]) of the same compound?
Its Activity is “Active”.

And the Activity (SH-SY5Y [12])?
Its Activity is 4.3%.

And the Activity (Mus musculus [13])?
The Activity was “Active”.

And the Activity (Mus musculus [14])?
The Activity was “Dose-dependent effect”.

What about the Activity [15] of the same compound?
The Activity was 111%.

What about the Activity (SH-SY5Y [16]) of the same compound?
Its Activity is “Non-Toxic”.

What about the clearance [17] of the same compound?
The clearance was 25.5 mL/min/kg.

And the Activity (SH-SY5Y [18])?
The Activity was “Dose-dependent effect”.

And the Activity [19]?
Its Activity is “Active”.

What about the Activity (Mus musculus [20]) of the same compound?
Its Activity is “Active”.
